In ChEMBL document CHEMBL4219120, “Synthesis and SAR study of new hydroxy and chloro-substituted 2,4-diphenyl 5H-chromeno[4,3-b]pyridines as selective topoisomerase IIα-targeting anticancer agents” (Bioorg Med Chem, 2018):
Active and inactive are the calls of the source. The calls are words filed in the database; no cut-off is given here.

Legend:
[1] = system: HeLa; assay: Potency index, ratio of etoposide IC50 to compound IC50 for human HeLa cells; type: functional
[2] = system: T47D; assay: Antiproliferative activity against human T47D cells after 72 hrs by CCK-8 assay; type: functional, cell-based
Procedure, shortened: (§1)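 Cells seeded at 2-4 x 10^4 per well and grown overnight in medium with 10% FBS (37 °C, 5% CO2). After 4 h FBS starvation, medium was replaced with medium containing graded compound concentrations for 72 h. CCK-8 was added for 4 h more, then absorbance read at 450 nm. IC50 came from a four-parameter logistic fit. Mean ± S.D. of three experiments, each in triplicate.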

[3] = target: T1, DNA topoisomerase 1 (Homo sapiens) (UniProt P11387); assay: Inhibition of recombinant human topoisomerase 1 assessed as decrease in relaxation of supercoiled pBR322 DNA at 100 uM after 30 mins by agarose gel electrophoresis relative to control
T1 sequence (whole entry): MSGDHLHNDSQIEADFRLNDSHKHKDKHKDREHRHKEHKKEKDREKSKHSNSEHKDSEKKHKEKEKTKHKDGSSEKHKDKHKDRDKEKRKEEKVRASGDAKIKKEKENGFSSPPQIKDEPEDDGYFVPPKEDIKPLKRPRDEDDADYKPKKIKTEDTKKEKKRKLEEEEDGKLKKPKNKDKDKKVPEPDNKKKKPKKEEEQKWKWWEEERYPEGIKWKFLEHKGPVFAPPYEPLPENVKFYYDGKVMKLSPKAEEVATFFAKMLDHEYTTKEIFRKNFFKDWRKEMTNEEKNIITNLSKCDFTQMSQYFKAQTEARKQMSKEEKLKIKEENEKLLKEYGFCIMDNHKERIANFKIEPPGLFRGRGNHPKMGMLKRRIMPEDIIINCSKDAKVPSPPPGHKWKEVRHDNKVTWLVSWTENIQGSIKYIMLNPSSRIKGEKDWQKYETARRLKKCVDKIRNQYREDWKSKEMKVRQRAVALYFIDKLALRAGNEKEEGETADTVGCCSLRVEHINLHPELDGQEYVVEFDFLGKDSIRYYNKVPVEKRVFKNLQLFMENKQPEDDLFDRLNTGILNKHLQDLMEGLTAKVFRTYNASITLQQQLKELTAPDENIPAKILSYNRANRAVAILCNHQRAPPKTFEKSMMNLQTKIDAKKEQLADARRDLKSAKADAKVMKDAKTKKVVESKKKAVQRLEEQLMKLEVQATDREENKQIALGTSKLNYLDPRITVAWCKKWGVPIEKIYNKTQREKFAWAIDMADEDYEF
Procedure, shortened: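 Supercoiled pBR322 (100 ng) with 1 unit recombinant human topo I in 10 mM Tris-HCl pH 7.9, 150 mM NaCl, 0.1% BSA, 0.1 mM spermidine, 5% glycerol, 30 min at 37 °C. Stopped with SDS/dye stop solution. Run on 0.8% agarose in TAE, 50 V, 1 h; EtBr-stained; bands quantitated under UV. Compounds came from 20 mM DMSO stocks. 20 µM was tested only when inhibition at 100 µM exceeded 30%. Camptothecin was the positive control.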

[4] = system: HCT-15; assay: Antiproliferative activity against human HCT15 cells after 72 hrs by CCK-8 assay; type: functional, cell-based; settings: HCT-15, 72 h; procedure, shortened: as §1
[5] = system: HeLa; assay: Potency index, ratio of adriamycin IC50 to compound IC50 for human HeLa cells; type: functional
[6] = system: HeLa; assay: Antiproliferative activity against human HeLa cells after 72 hrs by CCK-8 assay; type: functional, cell-based; procedure, shortened: as §1
[7] = target: DNA topoisomerase 2-alpha (Homo sapiens) (UniProt P11388); assay: Inhibition of recombinant human topoisomerase 2alpha assessed as decrease in relaxation of supercoiled pBR322 DNA at 20 uM after 30 mins by agarose gel electrophoresis relative to control
Procedure, shortened: (§2)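 Recombinant human topo IIα (1 unit) with 100 ng supercoiled pBR322 in 10 mM Tris-HCl pH 7.9, 50 mM NaCl, 50 mM KCl, 5 mM MgCl2, 1 mM EDTA, 1 mM ATP, 15 µg/mL BSA, 30 min at 37 °C. Quenched with 7 mM EDTA. 0.8% agarose/TAE gel, 50 V, 1 h; EtBr stain; UV densitometry. Compounds came from 20 mM DMSO stocks. 20 µM was tested only when inhibition at 100 µM exceeded 30%. Etoposide was the positive control.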

[8] = target: DNA topoisomerase 2-alpha (Homo sapiens) (UniProt P11388); assay: Inhibition of recombinant human topoisomerase 2alpha assessed as decrease in relaxation of supercoiled pBR322 DNA at 100 uM after 30 mins by agarose gel electrophoresis relative to control; procedure, shortened: as §2
[9] = target: DNA topoisomerase 2-alpha (Homo sapiens) (UniProt P11388); assay: Inhibition of recombinant human topoisomerase 2alpha assessed as decrease in relaxation of supercoiled pBR322 DNA at 20 uM after 30 mins by agarose gel electrophoresis relative to etoposide
[10] = target: DNA topoisomerase 2-alpha (Homo sapiens) (UniProt P11388); assay: Inhibition of recombinant human topoisomerase 2alpha assessed as decrease in relaxation of supercoiled pBR322 DNA at 100 uM after 30 mins by agarose gel electrophoresis relative to etoposide
[11] = target: T1, DNA topoisomerase 1 (Homo sapiens); assay: Inhibition of recombinant human topoisomerase 1 assessed as decrease in relaxation of supercoiled pBR322 DNA at 100 uM after 30 mins by agarose gel electrophoresis relative to camptothecin
[12] = target: DNA topoisomerase 2-alpha (Homo sapiens) (UniProt P11388); assay: Potency index, ratio of compound effect for recombinant human topoisomerase 2alpha to etoposide effect for recombinant human topoisomerase 2alpha at 20 uM

Sequence of DNA topoisomerase 2-alpha (Homo sapiens) (P11388 whole entry): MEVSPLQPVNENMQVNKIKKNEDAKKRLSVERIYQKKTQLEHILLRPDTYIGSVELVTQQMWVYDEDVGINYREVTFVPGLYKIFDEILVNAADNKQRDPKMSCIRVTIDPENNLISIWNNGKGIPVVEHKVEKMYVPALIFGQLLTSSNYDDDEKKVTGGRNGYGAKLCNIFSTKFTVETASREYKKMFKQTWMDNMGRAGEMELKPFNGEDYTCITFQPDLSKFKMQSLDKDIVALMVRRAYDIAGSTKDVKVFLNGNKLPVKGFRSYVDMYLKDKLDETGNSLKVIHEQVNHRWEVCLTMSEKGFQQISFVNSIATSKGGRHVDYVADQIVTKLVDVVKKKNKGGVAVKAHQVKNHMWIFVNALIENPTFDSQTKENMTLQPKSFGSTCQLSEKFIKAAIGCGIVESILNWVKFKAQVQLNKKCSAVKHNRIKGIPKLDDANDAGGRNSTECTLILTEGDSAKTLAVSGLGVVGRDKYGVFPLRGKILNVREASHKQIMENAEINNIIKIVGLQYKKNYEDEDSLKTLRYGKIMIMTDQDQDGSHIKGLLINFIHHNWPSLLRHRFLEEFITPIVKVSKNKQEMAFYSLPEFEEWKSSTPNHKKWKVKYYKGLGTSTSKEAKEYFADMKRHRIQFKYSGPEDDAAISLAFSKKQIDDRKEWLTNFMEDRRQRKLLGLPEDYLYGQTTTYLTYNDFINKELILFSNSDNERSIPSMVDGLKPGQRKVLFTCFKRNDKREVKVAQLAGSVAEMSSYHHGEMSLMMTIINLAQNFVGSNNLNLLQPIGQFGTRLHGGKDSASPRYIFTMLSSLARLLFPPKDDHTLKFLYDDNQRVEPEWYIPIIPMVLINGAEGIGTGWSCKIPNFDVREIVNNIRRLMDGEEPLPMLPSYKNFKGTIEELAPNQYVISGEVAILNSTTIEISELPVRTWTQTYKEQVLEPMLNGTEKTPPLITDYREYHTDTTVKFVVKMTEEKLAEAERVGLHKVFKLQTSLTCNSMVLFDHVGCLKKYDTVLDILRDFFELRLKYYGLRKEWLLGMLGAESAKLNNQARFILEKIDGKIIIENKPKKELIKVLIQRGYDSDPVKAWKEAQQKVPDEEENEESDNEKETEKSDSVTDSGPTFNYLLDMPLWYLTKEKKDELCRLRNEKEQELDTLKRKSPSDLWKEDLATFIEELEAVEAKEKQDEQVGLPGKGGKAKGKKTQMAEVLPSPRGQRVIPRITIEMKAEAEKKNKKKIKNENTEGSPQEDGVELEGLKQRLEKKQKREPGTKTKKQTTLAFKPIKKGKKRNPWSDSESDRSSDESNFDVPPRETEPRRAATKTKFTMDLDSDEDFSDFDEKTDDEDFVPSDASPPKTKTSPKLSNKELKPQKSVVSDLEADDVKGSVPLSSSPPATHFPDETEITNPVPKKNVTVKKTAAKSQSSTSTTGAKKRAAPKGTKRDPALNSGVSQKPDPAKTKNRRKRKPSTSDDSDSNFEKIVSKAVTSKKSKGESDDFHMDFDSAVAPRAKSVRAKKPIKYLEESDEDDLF

Row | Compound | Ratio IC50 [1] | IC50 [2] | inhibition [3] | IC50 [4] | Ratio IC50 [5] | IC50 [6] | inhibition [7] | inhibition [8] | fold change (FC) [9] | fold change (FC) [10] | fold change (FC) [11] | Ratio [12]
1 | Oc1ccc(-c2cc(-c3cccc(Cl)c3)c3c(n2)-c2ccccc2OC3)cc1 | 15.2 | 1270 nM | 22.8% | 3410 nM | 2.6 | 660 nM | 12.1% | 79.5% |  |  |  | 
2 | Oc1ccc(-c2cc(-c3ccccc3Cl)nc3c2COc2ccccc2-3)cc1 |  | 750 nM | inactive | 1740 nM |  | 2110 nM | 74.5% | 82.7% | 2.1 | 1.24 | inactive | 2
